Measurements taken from ChEMBL document CHEMBL4371006, “Discovery of N-[4-(Quinolin-4-yloxy)phenyl]benzenesulfonamides as Novel AXL Kinase Inhibitors” (J Med Chem, 2018).
The source made the active and inactive calls. The rule behind the calls is not given here.

Tests used:
MDA-MB-231 [1] = experiment: Anti-invasive activity against human MDA-MB-231 cells up to 3 uM after 5 hrs by matrigel assay; type: functional, cell-based
Procedure, shortened: (§1)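 MDA-MB-231 cells (7000/well) seeded on polymerized 3 mg/mL Matrigel (set ≥16 h at 37°C) in serum-free medium; inhibitor added at seeding, aggregates forming over 5 h.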

MDA-MB-231 [2] = experiment: Antimigratory activity against human MDA-MB-231 cells after 3.5 hrs by microscopy based Boyden chamber assay; type: functional, cell-based; conditions: MDA-MB-231, 3.5 h
Procedure, shortened: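 Modified Boyden chamber: MDA-MB-231 cells plated in 0.1% FCS medium, migrating through 8 µm pore membrane toward 1% FCS chemoattractant for 3.5 h; transmigrated cells counted microscopically in at least 5 random fields per well.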

[3] = molecular target: T1, Tyrosine-protein kinase receptor UFO (Homo sapiens, UniProt P30530); experiment: Inhibition of AXL (unknown origin)
T1 sequence (P30530 whole entry): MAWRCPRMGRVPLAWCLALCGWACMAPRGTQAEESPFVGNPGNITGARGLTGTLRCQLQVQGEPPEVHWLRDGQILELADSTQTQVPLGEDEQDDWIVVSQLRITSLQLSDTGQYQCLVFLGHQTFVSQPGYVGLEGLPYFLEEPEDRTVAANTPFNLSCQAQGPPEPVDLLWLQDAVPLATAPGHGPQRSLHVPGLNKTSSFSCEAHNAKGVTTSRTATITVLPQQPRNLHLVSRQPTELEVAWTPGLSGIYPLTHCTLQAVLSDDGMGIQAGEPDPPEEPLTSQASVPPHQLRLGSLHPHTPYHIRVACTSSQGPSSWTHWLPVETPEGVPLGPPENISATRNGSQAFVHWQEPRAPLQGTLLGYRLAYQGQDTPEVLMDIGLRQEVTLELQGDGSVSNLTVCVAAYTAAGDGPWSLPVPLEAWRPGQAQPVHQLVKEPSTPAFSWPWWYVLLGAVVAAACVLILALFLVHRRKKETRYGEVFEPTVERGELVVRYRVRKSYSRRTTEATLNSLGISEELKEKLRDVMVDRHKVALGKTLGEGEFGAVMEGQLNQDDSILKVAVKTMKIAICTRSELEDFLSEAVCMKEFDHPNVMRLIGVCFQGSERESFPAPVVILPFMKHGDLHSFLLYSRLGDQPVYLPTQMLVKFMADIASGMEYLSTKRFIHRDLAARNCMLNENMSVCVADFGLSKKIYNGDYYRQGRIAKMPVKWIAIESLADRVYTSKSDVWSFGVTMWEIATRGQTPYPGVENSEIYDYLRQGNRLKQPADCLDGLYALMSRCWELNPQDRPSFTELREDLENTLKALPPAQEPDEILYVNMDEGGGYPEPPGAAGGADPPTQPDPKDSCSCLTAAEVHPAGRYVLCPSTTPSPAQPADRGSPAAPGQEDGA

[4] = molecular target: T2, Hepatocyte growth factor receptor (Homo sapiens, UniProt P08581); experiment: Inhibition of c-MET (unknown origin)
[5] = molecular target: T3, Epidermal growth factor receptor (Homo sapiens, UniProt P00533); experiment: Inhibition of wild type EGFR (unknown origin)
MDA-MB-231 [6] = experiment: Antimigratory activity against human MDA-MB-231 cells assessed as inhibition of large cell aggregate formation after 5 hrs by matrigel assay; type: functional, cell-based; conditions: MDA-MB-231, 5 h; procedure, shortened: as §1
[7] = molecular target: T4, Proto-oncogene tyrosine-protein kinase Src (Homo sapiens, UniProt P12931); experiment: Inhibition of SRC (unknown origin)
[8] = Selectivity ratio of compound effect for anti-invasive activity against human MDA-MB-231 cells to IC50 for AXL (unknown origin) phosphorylation
[9] = molecular target: T1, Tyrosine-protein kinase receptor UFO; experiment: Inhibition of AXL (unknown origin) phosphorylation after 1 hr by ELISA
[10] = Ratio of IC50 for antimigratory activity against human MDA-MB-231 cells after 3.5 hrs by microscopy based Boyden chamber assay to IC50 for inhibition of AXL (unknown origin)
[11] = molecular target: Macrophage colony-stimulating factor 1 receptor (Homo sapiens) (UniProt P07333); experiment: Binding affinity to wild-type human partial length CSF1R (I564 to S939 residues) expressed in bacterial expression system assessed as residual binding level at 5 umol/L by Kinomescan method
[12] = molecular target: T4, Proto-oncogene tyrosine-protein kinase Src; experiment: Binding affinity to wild-type human partial length SRC (L240 to L536 residues) expressed in bacterial expression system assessed as residual binding level at 5 umol/L by Kinomescan method
[13] = molecular target: Epithelial discoidin domain-containing receptor 1 (Homo sapiens) (UniProt Q08345); experiment: Binding affinity to wild-type human partial length DDR1 (R565 to V876 residues) expressed in bacterial expression system assessed as residual binding level at 5 umol/L by Kinomescan method
[14] = molecular target: Protein-tyrosine kinase 6 (Homo sapiens) (UniProt Q13882); experiment: Binding affinity to wild-type human partial length BRK (L166 to T451 residues) expressed in bacterial expression system assessed as residual binding level at 5 umol/L by Kinomescan method
[15] = molecular target: Tyrosine-protein kinase Lck (Homo sapiens) (UniProt P06239); experiment: Binding affinity to wild-type human partial length LCK (R207 to P509 residues) expressed in bacterial expression system assessed as residual binding level at 5 umol/L by Kinomescan method
[16] = molecular target: Platelet-derived growth factor receptor alpha (Homo sapiens) (UniProt P16234); experiment: Binding affinity to wild-type human partial length PDGFRA (V575 to D1002 residues) expressed in mammalian expression system assessed as residual binding level at 5 umol/L by Kinomescan method
[17] = molecular target: Tyrosine-protein kinase receptor UFO (Homo sapiens) (UniProt P30530); experiment: Binding affinity to wild-type human partial length AXL (R497 to Y821 residues) expressed in bacterial expression system assessed as residual binding level at 5 umol/L by Kinomescan method
[18] = molecular target: Receptor-interacting serine/threonine-protein kinase 2 (Homo sapiens, UniProt O43353); experiment: Binding affinity to wild-type human partial length RIPK2 (M1 to K310 residues) expressed in bacterial expression system assessed as residual binding level at 5 umol/L by Kinomescan method
[19] = molecular target: T2, Hepatocyte growth factor receptor; experiment: Binding affinity to wild type human partial length c-MET (D1010 to S1367 residues) expressed in bacterial expression system assessed as residual binding level at 5 umol/L by Kinomescan method
[20] = molecular target: Tyrosine-protein kinase ABL1 (Homo sapiens) (UniProt P00519); experiment: Binding affinity to wild-type human phosphorylated ABL1 (S229 to K512 residues) expressed in mammalian expression system assessed as residual binding level at 5 umol/L by Kinomescan method
[21] = molecular target: Tyrosine-protein kinase Blk (Homo sapiens) (UniProt P51451); experiment: Binding affinity to wild-type human partial length BLK (G211 to L503 residues) expressed in bacterial expression system assessed as residual binding level at 5 umol/L by Kinomescan method
[22] = molecular target: Mast/stem cell growth factor receptor Kit (Homo sapiens) (UniProt P10721); experiment: Binding affinity to wild type human partial length c-KIT (I571 to D952 residues) expressed in bacterial expression system assessed as residual binding level at 5 umol/L by Kinomescan method
[23] = molecular target: Serine/threonine-protein kinase 10 (Homo sapiens, UniProt O94804); experiment: Binding affinity to wild-type human partial length LOK (E16 to V314 residues) expressed in bacterial expression system assessed as residual binding level at 5 umol/L by Kinomescan method
[24] = molecular target: T3, Epidermal growth factor receptor; experiment: Binding affinity to wild-type human partial length EGFR (R669 to V1011 residues) expressed in bacterial expression system assessed as residual binding level at 5 umol/L by Kinomescan method
[25] = molecular target: Platelet-derived growth factor receptor beta (Homo sapiens) (UniProt P09619); experiment: Binding affinity to wild-type human partial length PDGFRB (V582 to Y1009 residues) expressed in bacterial expression system assessed as residual binding level at 5 umol/L by Kinomescan method
[26] = Toxicity in SCID/beige mouse xenografted with human MDA-MB-231 cells assessed as body weight gain at 10 mg/kg, iv administered 3 times per week measured 3 times per week starting at day 12; type: organism-based; conditions: in vivo
MDA-MB-231 [27] = experiment: Antimetastatic activity against human MDA-MB-231 cells xenografted in mouse assessed as reduction in lung metastasis at 10 mg/kg, iv administered 3 times per week measured 3 times per week starting at day 12 by hematoxylin and eosin staining based assay relative to control; type: functional; set-up: scale not given: the % may be the effect or the level left
Procedure, shortened: (§2)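 Female SCID/Beige mice inoculated with 2 x 10^6 MDA-MB-231 cells in HBSS:Matrigel (1:1) into third mammary fat pad under ketamine/xylazine. Test agent 30 mg/kg ip twice daily (12 h apart) in PEG400/H2O 70:30, or paclitaxel 10 mg/kg iv three times weekly; 10 mice/group. Tumors measured three times weekly from day 12; lungs and lymph nodes excised, formalin-fixed, nodes H&E-scored (mean ± SEM).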

MDA-MB-231 [28] = experiment: Antimetastatic activity against human MDA-MB-231 cells xenografted in mouse assessed as reduction in lymph node infiltrates at 10 mg/kg, iv administered 3 times per week measured 3 times per week starting at day 12 by hematoxylin and eosin staining based assay; type: functional, organism-based; procedure, shortened: as §2
MDA-MB-231 [29] = experiment: Antitumor activity against human MDA-MB-231 cells xenografted in mouse assessed as tumor growth inhibition at 10 mg/kg, iv administered 3 times per week measured 3 times per week starting at day 12; type: functional, organism-based; procedure, shortened: as §2

T2 sequence (P08581 whole entry): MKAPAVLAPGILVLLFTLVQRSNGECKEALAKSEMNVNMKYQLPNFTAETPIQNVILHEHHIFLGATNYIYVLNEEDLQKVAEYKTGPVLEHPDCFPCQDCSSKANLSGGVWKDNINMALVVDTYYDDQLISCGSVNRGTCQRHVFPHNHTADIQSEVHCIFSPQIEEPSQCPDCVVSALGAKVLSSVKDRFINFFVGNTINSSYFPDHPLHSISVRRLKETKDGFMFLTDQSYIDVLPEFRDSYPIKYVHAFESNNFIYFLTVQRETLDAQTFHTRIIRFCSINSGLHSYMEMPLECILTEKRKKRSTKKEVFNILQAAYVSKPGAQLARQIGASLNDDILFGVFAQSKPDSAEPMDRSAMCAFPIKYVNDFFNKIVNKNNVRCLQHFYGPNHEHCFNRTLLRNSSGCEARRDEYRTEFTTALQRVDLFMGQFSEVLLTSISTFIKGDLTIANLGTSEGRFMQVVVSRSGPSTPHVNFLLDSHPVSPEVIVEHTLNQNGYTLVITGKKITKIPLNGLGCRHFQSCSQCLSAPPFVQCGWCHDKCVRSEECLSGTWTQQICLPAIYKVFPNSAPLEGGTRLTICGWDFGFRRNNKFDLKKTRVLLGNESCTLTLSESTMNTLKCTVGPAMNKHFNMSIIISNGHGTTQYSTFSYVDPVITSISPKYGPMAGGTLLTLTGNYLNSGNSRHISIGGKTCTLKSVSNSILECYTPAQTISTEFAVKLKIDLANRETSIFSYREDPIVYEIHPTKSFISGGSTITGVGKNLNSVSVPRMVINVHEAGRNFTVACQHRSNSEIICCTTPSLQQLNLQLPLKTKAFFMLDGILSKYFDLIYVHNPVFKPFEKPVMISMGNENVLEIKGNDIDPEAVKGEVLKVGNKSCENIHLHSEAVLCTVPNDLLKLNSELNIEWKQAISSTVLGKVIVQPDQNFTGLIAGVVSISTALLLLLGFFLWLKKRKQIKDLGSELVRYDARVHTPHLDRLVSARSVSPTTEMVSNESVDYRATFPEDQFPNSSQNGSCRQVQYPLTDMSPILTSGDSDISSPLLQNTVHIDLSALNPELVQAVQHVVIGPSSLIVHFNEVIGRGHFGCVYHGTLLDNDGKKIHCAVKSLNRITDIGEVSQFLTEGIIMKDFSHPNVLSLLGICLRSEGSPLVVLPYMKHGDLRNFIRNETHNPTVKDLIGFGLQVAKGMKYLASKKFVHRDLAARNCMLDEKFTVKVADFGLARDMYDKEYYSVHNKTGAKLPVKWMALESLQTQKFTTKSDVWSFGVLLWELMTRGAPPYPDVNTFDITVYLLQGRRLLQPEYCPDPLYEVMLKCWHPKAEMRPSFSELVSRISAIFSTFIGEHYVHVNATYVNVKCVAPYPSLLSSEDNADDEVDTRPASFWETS
T3 sequence (P00533 whole entry): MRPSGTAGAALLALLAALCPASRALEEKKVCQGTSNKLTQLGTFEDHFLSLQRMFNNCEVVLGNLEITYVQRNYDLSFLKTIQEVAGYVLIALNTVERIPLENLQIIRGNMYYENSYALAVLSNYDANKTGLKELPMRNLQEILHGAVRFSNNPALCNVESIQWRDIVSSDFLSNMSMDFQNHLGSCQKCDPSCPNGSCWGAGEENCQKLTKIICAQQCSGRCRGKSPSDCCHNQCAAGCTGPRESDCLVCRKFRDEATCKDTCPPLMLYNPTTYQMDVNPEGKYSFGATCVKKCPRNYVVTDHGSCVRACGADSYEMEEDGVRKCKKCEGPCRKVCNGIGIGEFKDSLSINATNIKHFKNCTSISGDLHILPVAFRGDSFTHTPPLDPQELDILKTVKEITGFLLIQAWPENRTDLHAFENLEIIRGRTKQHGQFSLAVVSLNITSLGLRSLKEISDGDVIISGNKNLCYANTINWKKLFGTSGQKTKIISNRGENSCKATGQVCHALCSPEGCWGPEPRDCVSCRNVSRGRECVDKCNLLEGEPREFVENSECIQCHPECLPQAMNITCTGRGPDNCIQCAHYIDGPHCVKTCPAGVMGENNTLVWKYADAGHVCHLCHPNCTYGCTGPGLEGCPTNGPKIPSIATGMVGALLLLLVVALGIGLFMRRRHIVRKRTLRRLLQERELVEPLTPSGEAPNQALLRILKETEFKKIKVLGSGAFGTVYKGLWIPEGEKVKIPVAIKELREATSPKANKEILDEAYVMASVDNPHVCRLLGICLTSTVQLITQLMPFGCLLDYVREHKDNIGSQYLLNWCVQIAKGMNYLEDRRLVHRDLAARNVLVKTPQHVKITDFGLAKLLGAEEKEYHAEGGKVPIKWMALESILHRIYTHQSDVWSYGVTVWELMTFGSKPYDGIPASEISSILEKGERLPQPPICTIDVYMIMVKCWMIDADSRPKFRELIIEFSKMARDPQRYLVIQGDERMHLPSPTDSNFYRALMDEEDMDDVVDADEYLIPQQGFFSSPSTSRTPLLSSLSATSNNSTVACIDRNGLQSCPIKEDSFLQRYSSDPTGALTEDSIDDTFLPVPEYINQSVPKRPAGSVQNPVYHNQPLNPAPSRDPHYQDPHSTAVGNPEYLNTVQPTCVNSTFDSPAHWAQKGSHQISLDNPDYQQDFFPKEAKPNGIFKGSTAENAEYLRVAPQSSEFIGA
T4 sequence (P12931 2-536 limits assumed): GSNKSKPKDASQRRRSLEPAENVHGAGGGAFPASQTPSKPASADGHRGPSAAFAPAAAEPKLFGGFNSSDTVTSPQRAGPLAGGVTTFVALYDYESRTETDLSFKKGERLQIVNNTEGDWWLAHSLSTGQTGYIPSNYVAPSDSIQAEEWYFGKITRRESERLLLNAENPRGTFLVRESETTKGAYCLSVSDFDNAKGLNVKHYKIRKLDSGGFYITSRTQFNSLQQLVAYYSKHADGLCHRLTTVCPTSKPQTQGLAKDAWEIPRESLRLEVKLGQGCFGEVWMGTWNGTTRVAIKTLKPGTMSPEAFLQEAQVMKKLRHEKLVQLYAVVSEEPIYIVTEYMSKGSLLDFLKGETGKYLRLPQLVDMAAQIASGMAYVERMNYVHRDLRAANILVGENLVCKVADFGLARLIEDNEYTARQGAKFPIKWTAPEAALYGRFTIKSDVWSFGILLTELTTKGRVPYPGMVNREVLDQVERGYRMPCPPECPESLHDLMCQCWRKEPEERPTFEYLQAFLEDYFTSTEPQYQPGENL
Sequence of Tyrosine-protein kinase Lck (Homo sapiens) (P06239 2-509 limits assumed): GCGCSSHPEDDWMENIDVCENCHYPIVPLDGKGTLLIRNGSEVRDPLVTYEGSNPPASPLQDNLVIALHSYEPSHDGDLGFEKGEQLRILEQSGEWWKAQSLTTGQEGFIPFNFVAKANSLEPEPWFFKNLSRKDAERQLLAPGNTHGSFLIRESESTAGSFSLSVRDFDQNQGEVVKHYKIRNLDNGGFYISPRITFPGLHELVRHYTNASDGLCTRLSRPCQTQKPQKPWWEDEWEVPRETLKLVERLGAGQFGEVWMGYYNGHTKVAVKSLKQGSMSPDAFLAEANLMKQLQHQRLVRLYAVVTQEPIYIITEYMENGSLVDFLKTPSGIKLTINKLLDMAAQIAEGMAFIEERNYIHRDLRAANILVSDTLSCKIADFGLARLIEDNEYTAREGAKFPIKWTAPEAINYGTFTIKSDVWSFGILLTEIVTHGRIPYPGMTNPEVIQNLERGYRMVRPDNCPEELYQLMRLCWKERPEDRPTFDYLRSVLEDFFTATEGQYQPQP
Sequence of Receptor-interacting serine/threonine-protein kinase 2 (O43353 whole entry, the tested form may be a part): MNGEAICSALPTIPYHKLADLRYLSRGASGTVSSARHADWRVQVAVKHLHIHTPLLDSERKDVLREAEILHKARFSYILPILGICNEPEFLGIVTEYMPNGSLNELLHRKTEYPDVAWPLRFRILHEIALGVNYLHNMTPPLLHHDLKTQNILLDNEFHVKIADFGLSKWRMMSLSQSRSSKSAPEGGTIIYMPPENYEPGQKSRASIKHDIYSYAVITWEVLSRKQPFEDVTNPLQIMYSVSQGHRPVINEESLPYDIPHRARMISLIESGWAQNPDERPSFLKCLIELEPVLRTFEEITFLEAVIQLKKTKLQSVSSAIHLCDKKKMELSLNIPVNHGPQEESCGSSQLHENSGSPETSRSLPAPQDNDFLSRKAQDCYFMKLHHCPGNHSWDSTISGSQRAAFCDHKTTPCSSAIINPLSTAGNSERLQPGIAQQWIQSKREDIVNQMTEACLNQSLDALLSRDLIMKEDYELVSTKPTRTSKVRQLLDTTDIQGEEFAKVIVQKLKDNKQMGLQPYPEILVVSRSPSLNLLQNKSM
Sequence of Protein-tyrosine kinase 6 (Homo sapiens) (Q13882 whole entry, looked up, the tested form may be a part): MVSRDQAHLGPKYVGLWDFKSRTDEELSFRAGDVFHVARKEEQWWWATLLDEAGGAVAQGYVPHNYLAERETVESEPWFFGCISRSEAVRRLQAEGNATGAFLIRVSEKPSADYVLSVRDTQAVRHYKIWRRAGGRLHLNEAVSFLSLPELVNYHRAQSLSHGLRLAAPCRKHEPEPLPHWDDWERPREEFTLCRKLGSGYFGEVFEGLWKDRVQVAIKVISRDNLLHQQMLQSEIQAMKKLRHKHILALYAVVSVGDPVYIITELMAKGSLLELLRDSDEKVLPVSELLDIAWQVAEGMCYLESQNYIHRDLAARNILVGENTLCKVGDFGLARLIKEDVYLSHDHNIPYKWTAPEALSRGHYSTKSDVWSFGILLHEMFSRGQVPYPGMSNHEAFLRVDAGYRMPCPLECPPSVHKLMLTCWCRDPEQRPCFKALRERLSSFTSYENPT

For `COc1cc2c(Oc3ccc(NS(=O)(=O)c4ccccc4OC(F)(F)F)cc3F)ccnc2cc1OCCCN1CCN(C)CC1`, the inhibition (MDA-MB-231 [1]) was “Active”, the IC50 (MDA-MB-231 [2]) was 4.3 µM and the IC50 [3] was 0.051 µM. For the same molecule, the IC50 [4] was 1.54 µM, the IC50 [5] was 3.08 µM and the IC50 (MDA-MB-231 [6]) was 0.103 µM. The IC50 [7] was 1.95 µM, the Selectivity ratio [8] was 2 - 6 and the IC50 [9] was 0.051 µM. For the same molecule, the “Ratio IC50” value [10] was greater than 50.

Work on `COc1cc2c(Oc3ccc(NS(=O)(=O)c4cc(F)ccc4F)cc3F)ccnc2cc1OCC(=O)N(C)C` yielded an IC50 [9] greater than 1 µM.

For `COc1cc2c(Oc3ccc(NS(=O)(=O)c4ccccc4C(F)(F)F)cc3F)ccnc2cc1OCCCN1CCC(C)CC1`, the Activity [11] was “Active”, the Activity [12] was “Active” and the Activity [13] was “Active”. For the same molecule, the IC50 [3] was 0.046 µM, the IC50 [4] was 0.609 µM and the Activity [14] was “Active”. For the same molecule, the Activity [15] was “Active”, the IC50 [5] was 0.592 µM and the Activity [16] was “Active”. The Activity [17] was “Active”, the IC50 [7] was 1.72 µM and the Activity [18] was “Active”. The Activity [19] was “Active”, the Activity [20] was “Active” and the “Ratio IC50” value [10] was greater than 50. The Activity [21] was “Active”, the Activity [22] was “Active” and the Activity [23] was “Active”. For the same molecule, the Activity [24] was “Active” and the Activity [25] was “Active”.

With `CC(=O)O[C@H]1C(=O)[C@@]2(C)[C@H]([C@H](OC(=O)c3ccccc3)[C@]3(O)C[C@H](OC(=O)[C@H](O)[C@@H](NC(=O)c4ccccc4)c4ccccc4)C(C)=C1C3(C)C)[C@]1(OC(C)=O)CO[C@@H]1C[C@@H]2O` [PACLITAXEL] the Activity [26] was “Toxic”, the Activity (MDA-MB-231 [27]) was 54.3% and the Activity (MDA-MB-231 [28]) was “inactive”. For the same molecule, the TGI (MDA-MB-231 [29]) was “Active”.

For `COc1cc2nccc(Oc3ccc(NS(=O)(=O)c4ccc(F)c(Cl)c4)c(F)c3)c2cc1OC`, the IC50 [9] was greater than 1 µM.

In the case of `COc1cc2nccc(Oc3ccc(NS(=O)(=O)c4c(F)cccc4F)c(F)c3)c2cc1OC`, the IC50 [9] is reported as greater than 1 µM.

In the case of `COc1cc2c(Oc3ccc(NS(=O)(=O)c4ccccc4C(F)(F)F)cc3F)ccnc2cc1OCCCN1CCOCC1`, the Activity [11] is reported as “Active”, the Activity [12] is reported as “Active” and the Activity [13] is reported as “Active”. For the same molecule, the IC50 [3] was 0.021 µM, the IC50 [4] was 0.338 µM and the Activity [14] was “Active”. For the same molecule, the Activity [15] was “Active”, the IC50 [5] was 0.65 µM and the Activity [16] was “Active”. The Activity [17] was “Active”, the IC50 [7] was 0.995 µM and the Activity [18] was “Active”. For the same molecule, the IC50 [9] was 0.021 µM, the Activity [19] was “Active” and the Activity [20] was “Active”. For the same molecule, the “Ratio IC50” value [10] was greater than 50, the Activity [21] was “Active” and the Activity [22] was “Active”. For the same molecule, the Activity [23] was “Active”, the Activity [24] was “Active” and the Activity [25] was “Active”.
